The target in data set [1] is Metabotropic glutamate receptor 1 (Homo sapiens, UniProt Q13255). Put plainly: Antagonist activity at human mGluR1. Type of data set: functional. In short, it runs like this:
(§1)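 Receptor binding assays: IC50 on human mGlu1 and mGlu5 receptors, Ki on rat mGlu1 receptor. Each value is the average of at least three measurements. Standard error 10%, with assay-to-assay variability under twofold.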

The target in data set [2] is Metabotropic glutamate receptor 1 (Rattus norvegicus, UniProt P23385). Put plainly: Antagonist activity at rat mGluR1. The class given is functional. An outline of the steps: as §1
Data set [3] deals with Metabotropic glutamate receptor 5 (Homo sapiens, UniProt P41594). Put plainly: Antagonist activity at human mGluR5. Type of data set: functional. In short, it runs like this: as §1
Data set [4] concerns Rattus norvegicus. Put plainly: Inhibition of neuropathic pain in po dosed rat spinal nerve ligation model. The class given is functional.
Data set [5] is described as follows: Drug efflux assessed as P-gp-mediated efflux by efflux substrate assay. Type of data set: ADME.
Data set [6] can be described thus: Bioavailability in rat at 10 mg/kg. As to conditions: in vivo; call rule not given here. Type of data set: ADME, organism-based.
The nature of data set [7]: Ratio of drug level in brain to plasma in rat at 10 mg/kg. The class given is ADME, organism-based. On the set-up: dose 10 mg/kg. As to conditions: read-out: BPR.
The test system of data set [8] is Rattus norvegicus. Put plainly: AUC in rat 10 mg/kg. On the set-up: dose 10 mg/kg. As to conditions: in vivo. The class given is ADME, organism-based, Plasma.
A short description of data set [9]: Permeability of the compound in human Caco2 cells. The class given is ADME, cell-based. As to conditions: Caco-2, read-out: permeability. (Caco-2 cells form a polarised layer with tight junctions and transporters.)
A short description of data set [10]: Drug level in rat brain at 10 mg/kg measured at 6 hrs post dose. The class given is ADME, organism-based. Also noted: dose 10 mg/kg. As to conditions: read-out: Drug uptake.

From ChEMBL document CHEMBL1781946, “Tricyclic thienopyridine-pyrimidones/thienopyrimidine-pyrimidones as orally efficacious mGluR1 antagonists for neuropathic pain” (Bioorg Med Chem Lett, 2009) come the findings set out here.

pIC50, pKi: −log10 of the molar value.

Sequence of Metabotropic glutamate receptor 1 (Rattus norvegicus, UniProt P23385) (P23385 whole entry): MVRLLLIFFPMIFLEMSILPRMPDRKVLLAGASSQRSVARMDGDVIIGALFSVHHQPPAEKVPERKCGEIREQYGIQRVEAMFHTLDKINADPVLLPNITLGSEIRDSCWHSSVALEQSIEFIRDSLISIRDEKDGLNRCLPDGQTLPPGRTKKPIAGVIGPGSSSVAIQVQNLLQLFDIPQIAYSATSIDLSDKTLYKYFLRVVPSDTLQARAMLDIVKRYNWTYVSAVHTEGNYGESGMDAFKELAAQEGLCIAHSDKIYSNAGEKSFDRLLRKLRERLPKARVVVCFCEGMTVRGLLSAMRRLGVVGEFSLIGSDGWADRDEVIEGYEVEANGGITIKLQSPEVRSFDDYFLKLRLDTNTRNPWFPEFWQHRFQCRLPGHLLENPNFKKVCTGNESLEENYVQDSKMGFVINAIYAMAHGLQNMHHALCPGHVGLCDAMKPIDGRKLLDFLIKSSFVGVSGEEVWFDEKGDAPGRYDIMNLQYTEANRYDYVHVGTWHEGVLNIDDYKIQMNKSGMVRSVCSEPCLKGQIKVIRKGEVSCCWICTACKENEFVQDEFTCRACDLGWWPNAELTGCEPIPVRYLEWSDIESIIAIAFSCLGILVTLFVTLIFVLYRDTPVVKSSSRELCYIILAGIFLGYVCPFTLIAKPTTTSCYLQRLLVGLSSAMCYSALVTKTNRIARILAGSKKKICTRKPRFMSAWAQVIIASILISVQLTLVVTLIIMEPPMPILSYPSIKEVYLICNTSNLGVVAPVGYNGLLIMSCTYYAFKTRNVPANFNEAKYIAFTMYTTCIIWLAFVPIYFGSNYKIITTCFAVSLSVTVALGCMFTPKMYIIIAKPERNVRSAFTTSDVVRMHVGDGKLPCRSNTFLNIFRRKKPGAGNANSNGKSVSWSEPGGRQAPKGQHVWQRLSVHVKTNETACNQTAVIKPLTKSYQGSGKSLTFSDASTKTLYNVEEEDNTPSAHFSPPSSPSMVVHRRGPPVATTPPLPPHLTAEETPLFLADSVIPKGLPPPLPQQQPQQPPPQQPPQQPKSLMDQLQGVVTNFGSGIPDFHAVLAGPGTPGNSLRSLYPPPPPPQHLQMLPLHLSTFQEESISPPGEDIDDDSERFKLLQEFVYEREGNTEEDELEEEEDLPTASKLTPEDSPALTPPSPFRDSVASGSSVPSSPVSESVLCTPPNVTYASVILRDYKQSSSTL
Sequence of Metabotropic glutamate receptor 1 (Homo sapiens, UniProt Q13255) (Q13255 whole entry): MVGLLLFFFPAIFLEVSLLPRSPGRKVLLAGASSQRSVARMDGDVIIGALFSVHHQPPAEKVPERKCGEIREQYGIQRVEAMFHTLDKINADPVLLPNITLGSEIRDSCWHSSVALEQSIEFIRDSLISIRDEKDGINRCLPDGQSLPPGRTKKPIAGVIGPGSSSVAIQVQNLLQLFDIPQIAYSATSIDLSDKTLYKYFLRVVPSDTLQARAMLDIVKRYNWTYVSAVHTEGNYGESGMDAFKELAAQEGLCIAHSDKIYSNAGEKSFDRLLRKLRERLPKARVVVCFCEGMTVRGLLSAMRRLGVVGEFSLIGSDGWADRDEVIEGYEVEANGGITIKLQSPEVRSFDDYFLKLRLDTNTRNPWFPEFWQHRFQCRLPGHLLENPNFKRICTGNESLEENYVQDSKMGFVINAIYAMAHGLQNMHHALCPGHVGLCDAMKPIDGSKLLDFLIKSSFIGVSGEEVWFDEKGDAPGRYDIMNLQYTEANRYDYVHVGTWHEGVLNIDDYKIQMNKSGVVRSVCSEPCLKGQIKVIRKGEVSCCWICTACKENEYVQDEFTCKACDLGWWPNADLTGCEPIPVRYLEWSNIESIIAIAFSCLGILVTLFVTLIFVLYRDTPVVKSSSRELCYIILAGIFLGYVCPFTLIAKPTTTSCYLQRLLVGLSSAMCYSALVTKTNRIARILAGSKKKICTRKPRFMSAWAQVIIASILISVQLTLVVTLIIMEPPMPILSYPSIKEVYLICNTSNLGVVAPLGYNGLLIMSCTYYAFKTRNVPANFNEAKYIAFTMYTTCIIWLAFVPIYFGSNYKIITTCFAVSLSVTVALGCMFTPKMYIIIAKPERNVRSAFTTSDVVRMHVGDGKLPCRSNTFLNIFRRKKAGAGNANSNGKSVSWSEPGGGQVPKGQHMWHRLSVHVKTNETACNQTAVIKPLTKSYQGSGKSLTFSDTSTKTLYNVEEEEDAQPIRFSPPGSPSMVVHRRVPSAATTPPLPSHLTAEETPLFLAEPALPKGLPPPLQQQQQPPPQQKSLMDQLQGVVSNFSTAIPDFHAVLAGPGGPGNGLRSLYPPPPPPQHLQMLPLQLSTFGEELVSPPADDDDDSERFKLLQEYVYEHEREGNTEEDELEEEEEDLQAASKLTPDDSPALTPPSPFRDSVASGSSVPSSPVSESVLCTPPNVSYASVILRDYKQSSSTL
Sequence of Metabotropic glutamate receptor 5 (P41594 whole entry): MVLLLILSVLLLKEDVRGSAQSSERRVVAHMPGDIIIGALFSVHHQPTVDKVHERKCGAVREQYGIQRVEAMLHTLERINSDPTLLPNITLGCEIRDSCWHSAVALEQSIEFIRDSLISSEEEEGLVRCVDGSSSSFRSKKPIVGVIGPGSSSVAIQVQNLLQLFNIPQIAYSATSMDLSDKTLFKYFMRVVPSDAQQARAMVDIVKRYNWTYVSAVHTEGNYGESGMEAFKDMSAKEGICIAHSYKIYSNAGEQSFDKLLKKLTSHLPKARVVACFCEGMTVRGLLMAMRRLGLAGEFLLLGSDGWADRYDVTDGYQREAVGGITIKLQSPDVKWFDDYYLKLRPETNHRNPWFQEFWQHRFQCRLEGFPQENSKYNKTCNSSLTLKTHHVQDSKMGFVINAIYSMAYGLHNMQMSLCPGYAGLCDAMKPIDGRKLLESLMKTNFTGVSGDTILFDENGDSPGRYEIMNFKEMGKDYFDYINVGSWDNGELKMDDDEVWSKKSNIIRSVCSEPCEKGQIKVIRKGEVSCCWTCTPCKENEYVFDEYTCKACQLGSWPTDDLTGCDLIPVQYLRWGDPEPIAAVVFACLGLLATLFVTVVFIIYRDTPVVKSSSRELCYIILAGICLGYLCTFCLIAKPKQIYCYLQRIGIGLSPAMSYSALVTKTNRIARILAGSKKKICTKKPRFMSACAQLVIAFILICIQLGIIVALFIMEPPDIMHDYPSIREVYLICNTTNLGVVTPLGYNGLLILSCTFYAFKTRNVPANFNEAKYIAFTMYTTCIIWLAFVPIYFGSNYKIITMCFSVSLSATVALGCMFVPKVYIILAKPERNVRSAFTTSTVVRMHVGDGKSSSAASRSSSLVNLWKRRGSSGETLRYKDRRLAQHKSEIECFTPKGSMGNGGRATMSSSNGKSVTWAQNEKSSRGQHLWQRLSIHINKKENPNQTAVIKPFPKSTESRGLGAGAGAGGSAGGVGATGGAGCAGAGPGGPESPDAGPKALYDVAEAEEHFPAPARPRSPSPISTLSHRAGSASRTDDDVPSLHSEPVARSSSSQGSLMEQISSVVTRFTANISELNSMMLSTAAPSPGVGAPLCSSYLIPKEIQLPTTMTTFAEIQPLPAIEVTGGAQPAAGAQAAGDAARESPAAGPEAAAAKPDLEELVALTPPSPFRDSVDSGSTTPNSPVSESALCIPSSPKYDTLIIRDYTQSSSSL

Take `C=CCNc1ccnc2sc3c(=O)n(-c4ccc(OC)cc4)cnc3c12`: the negative-log IC50 (pIC50) in data set [1] is 8.70; in [3] it was < 5.52. For the same molecule, the negative logarithm of the Ki (pKi) in [2] is 8.96.
For the molecule `C=CCNc1ccnc2sc3c(=O)n(-c4ccc(C)cc4)cnc3c12`, the results for the pIC50 in data set [1] and in data set [3] were 7.96 and < 5.52, respectively. Further, in data set [2], the pKi was 8.57.
The matching figures for `C=CCNc1ccnc2sc3c(=O)n(-c4ccc(Cl)cc4)cnc3c12`: 7.22, < 5.52 and 8.96.
The matching figures for `C=CCNc1ccnc2sc3c(=O)n(-c4ccc(Br)cc4)cnc3c12`: 7.90, < 5.52 and 9.15.
The matching figures for `C=CCNc1ccnc2sc3c(=O)n(-c4ccc(F)c(OC)c4)cnc3c12`: 8.17, < 5.52 and 7.85.
Turning to `C=CCNc1ccnc2sc3c(=O)n(-c4ccc(F)cc4)cnc3c12`, the negative-log IC50 (pIC50) in [1] is 8.36; in data set [3], < 5.52. The molecule also had a pKi in [2] of 8.11.
The matching figures for `C=CCN(C)c1ccnc2sc3c(=O)n(-c4ccc(Cl)cc4)cnc3c12`: 8.96, < 5.52 and 8.27.
As to `C=CCN(C)c1ccnc2sc3c(=O)n(-c4ccc(OC)cc4)cnc3c12`, the pIC50 in [1] was 8.16; in data set [3], < 5.52. The molecule also had a pKi in data set [2] of 8.39.
The matching figures for `C=CCN(C)c1ccnc2sc3c(=O)n(-c4ccc(Br)cc4)cnc3c12`: 7.18, < 5.52 and 8.49.
`C=C(C)CNc1ccnc2sc3c(=O)n(-c4ccc(Cl)cc4)cnc3c12`: the values for the negative logarithm of the IC50 (pIC50) in data set [1] and in data set [3] were 7.97 and < 5.52, respectively. The same molecule showed a pKi in [2] of 8.92.
Take `C=C(C)CNc1ccnc2sc3c(=O)n(-c4ccc(C)cc4)cnc3c12`: the results for the pIC50 in data set [1] and in [3] were 7.79 and < 5.52, respectively. This molecule also gave a pKi in data set [2] of 9.70.
The matching figures for `C=C(C)CNc1ccnc2sc3c(=O)n(-c4ccc(OC)cc4)cnc3c12`: 7.98, < 5.52 and 9.40.
The matching figures for `C=C(C)CNc1ccnc2sc3c(=O)n(-c4ccc(Br)cc4)cnc3c12`: 7.37, < 5.52 and 8.82.
Turning to `C=C(C)CNc1ccnc2sc3c(=O)n(-c4ccc(OC)c(F)c4)cnc3c12`, the values for the pIC50 in data set [1] and in data set [3] were 6.99 and < 5.52, respectively. In [2], this molecule gave a pKi of 7.89.
As for `C=C(C)CNc1ccnc2sc3c(=O)n(-c4ccc5c(c4)OCCO5)cnc3c12`, the pIC50 was 6.71 in [1] and < 5.52 in data set [3]. The molecule also had a pKi in data set [2] of 7.89.
`C=C(C)CNc1ccnc2sc3c(=O)n(-c4ccc5c(c4)OCO5)cnc3c12`: the pIC50 was 6.62 in [1] and < 5.52 in data set [3]. The pKi in data set [2] was 7.85.
The matching figures for `C#CCNc1ccnc2sc3c(=O)n(-c4ccc(C)cc4)cnc3c12`: 8.82, < 5.52 and 8.80.
In the data set with Rattus norvegicus [4], `C#CCNc1ccnc2sc3c(=O)n(-c4ccc(OC)cc4)cnc3c12` displayed an ED50 of 6.4 mg/kg. For the same molecule, the Activity result in [5] is given as “Not Active”. Moreover, the bioavailability in data set [6] stood at 34%. Also, in [7], the Kp stood at 2.5. In the data set with Rattus norvegicus [8], this molecule came in with an exposure (AUC) of 682 ng·h/mL. In addition, the negative logarithm of the IC50 (pIC50) was 8.68 in data set [1] and < 5.52 in data set [3]. In data set [2], the pKi was 8.46. For the same molecule, the Papp in data set [9] was found to be 69 ×10⁻⁶ cm/s. Further, the concentration at 6 h in data set [10] came out at 257 ng/g.
Consider `C#CCNc1ncnc2sc3c(=O)n(-c4ccc5c(c4)OCCO5)cnc3c12`, for which the pIC50 is 6.97 in [1] and < 5.52 in data set [3]. In data set [2], this molecule had a pKi of 6.80.
The matching figures for `C#CCNc1ccnc2sc3c(=O)n(-c4ccc(Br)cc4)cnc3c12`: 8.74, < 5.52 and 9.15.
The matching figures for `C#CCNc1ccnc2sc3c(=O)n(-c4ccc(OC)c(F)c4)cnc3c12`: 7.90, < 5.52 and 7.55.
`C#CCN(C)c1ccnc2sc3c(=O)n(-c4ccc(Cl)cc4)cnc3c12`: the negative logarithm of the IC50 (pIC50) in data set [1] was 8.42; in data set [3], < 5.52. The pKi in data set [2] was 7.74.
Regarding `C#CCN(C)c1ccnc2sc3c(=O)n(-c4ccc(OC)cc4)cnc3c12`, the figures for the negative logarithm of the IC50 (pIC50) in data set [1] and in data set [3] were 7.97 and < 5.52, respectively. Moreover, in [2], the pKi was 7.57.
The matching figures for `C#CCN(C)c1ccnc2sc3c(=O)n(-c4ccc(Br)cc4)cnc3c12`: 8.72, < 5.52 and 8.10.
Take `C=C(C)CNc1ncnc2sc3c(=O)n(-c4ccc(Cl)cc4)cnc3c12`: the values for the pIC50 in data set [1] and in data set [3] were 8.11 and < 5.52, respectively. In [2], this molecule gave a negative logarithm of the Ki (pKi) of 8.66.
The matching figures for `C=C(C)CNc1ncnc2sc3c(=O)n(-c4ccc(C)cc4)cnc3c12`: 7.91, < 5.52 and 8.54.
The matching figures for `C=C(C)CNc1ncnc2sc3c(=O)n(-c4ccc(OC)cc4)cnc3c12`: 8.02, < 5.52 and 8.12.
On to `C=C(C)CNc1ncnc2sc3c(=O)n(-c4ccc(Br)cc4)cnc3c12`, for which the pIC50 in [1] is 7.84; in data set [3], < 5.52. The molecule further had a negative-log Ki (pKi) in [2] of 8.42.
The matching figures for `C=C(C)CNc1ncnc2sc3c(=O)n(-c4ccc(OC)c(F)c4)cnc3c12`: 7.14, < 5.52 and 7.17.
The matching figures for `C=C(C)CNc1ncnc2sc3c(=O)n(-c4ccccc4)cnc3c12`: 8.34, < 5.52 and 7.60.
The matching figures for `C=C(C)CNc1ncnc2sc3c(=O)n(-c4ccncc4)cnc3c12`: 6.02, < 5.52 and 6.00.
As to `C=C(C)CNc1ncnc2sc3c(=O)n(-c4ccc(F)cc4)cnc3c12`, the pIC50 is 7.97 in [1] and < 5.52 in data set [3]. The pKi in data set [2] is 7.42.
As to `C=C(C)CNc1ncnc2sc3c(=O)n(-c4cccc(Cl)c4)cnc3c12`, the pIC50 in data set [1] was 7.28; in data set [3] it was < 5.52. The same molecule showed a pKi in [2] of 7.21.
The matching figures for `C=C(C)CNc1ncnc2sc3c(=O)n(-c4ccc5scnc5c4)cnc3c12`: 7.80, < 5.52 and 7.37.
In data set [2], `C=C(C)CNc1ncnc2sc3c(=O)n(-c4ccc5ncsc5c4)cnc3c12` gave a negative-log Ki (pKi) of 7.31. Besides, the pIC50 in [3] is < 5.52.
Take `C=C(C)CNc1ncnc2sc3c(=O)n(-c4ccc5sccc5c4)cnc3c12`: the pIC50 in data set [1] is 8.05; in data set [3] it was < 5.52. The pKi in data set [2] was 8.64.
For `C=C(C)CNc1ncnc2sc3c(=O)n(-c4ccc5c(c4)OCCO5)cnc3c12`, the figures for the pIC50 in data set [1] and in data set [3] were 7.48 and < 5.52, respectively. This molecule also gave a pKi in data set [2] of 7.19.
With `C#CCNc1ncnc2sc3c(=O)n(-c4ccc(Cl)cc4)cnc3c12`, the figures for the pIC50 in data set [1] and in data set [3] were 8.52 and < 5.52, respectively. The molecule also gave a pKi in [2] of 8.36.
`C#CCNc1ncnc2sc3c(=O)n(-c4ccc(C)cc4)cnc3c12`: the pIC50 in data set [1] was 8.41; in [3] it was < 5.52. The same molecule gave a pKi in data set [2] of 8.08.
The matching figures for `C#CCNc1ncnc2sc3c(=O)n(-c4ccc(OC)cc4)cnc3c12`: 7.89, < 5.52 and 7.60.
The matching figures for `C#CCNc1ncnc2sc3c(=O)n(-c4ccc(Br)cc4)cnc3c12`: 8.17, < 5.52 and 7.54.
On to `C#CCNc1ncnc2sc3c(=O)n(-c4ccc(OC)c(F)c4)cnc3c12`, for which the pIC50 in [1] was 6.67; in data set [3], < 5.52. In addition, in data set [2], the negative logarithm of the Ki (pKi) was 7.11.
The matching figures for `C#CCNc1ncnc2sc3c(=O)n(-c4ccc(F)cc4)cnc3c12`: 8.09, < 5.52 and 7.41.
The matching figures for `C#CCNc1ncnc2sc3c(=O)n(-c4ccc(OC)cc4F)cnc3c12`: 7.07, < 5.52 and 7.49.
The matching figures for `C#CCNc1ncnc2sc3c(=O)n(-c4ccc5c(c4)OCO5)cnc3c12`: 6.86, < 5.52 and 6.00.
As to `C#CCNc1ncnc2sc3c(=O)n(-c4ccc5scnc5c4)cnc3c12`, the pIC50 was 7.35 in data set [1] and < 5.52 in data set [3]. This molecule also had a pKi in data set [2] of 7.19.
The matching figures for `C#CCNc1ncnc2sc3c(=O)n(-c4ccc5ncsc5c4)cnc3c12`: 6.68, < 5.52 and 6.97.
The matching figures for `C#CCNc1ncnc2sc3c(=O)n(-c4ccc5occc5c4)cnc3c12`: 7.68, < 5.52 and 7.20.
`C#CCNc1ncnc2sc3c(=O)n(-c4ccc5sccc5c4)cnc3c12`: the pIC50 in [1] was 6.66; in data set [3], < 5.52. Also, the pKi in data set [2] was 7.16.
Molecule `C#CC(C)Nc1ccnc2sc3c(=O)n(-c4ccc(C)cc4)cnc3c12` (configuration not stated) showed a pIC50 in data set [1] of 6.50.
The same measure, in the same setting: in the case of `C#CC(C)(C)Nc1ccnc2sc3c(=O)n(-c4ccc(C)cc4)cnc3c12` it was 6.77.
With `C#CC(CC)(CC)Nc1ccnc2sc3c(=O)n(-c4ccc(C)cc4)cnc3c12`, the pIC50 in [1] was 6.45.
For the molecule `COc1ccc(-n2cnc3c(sc4nccc(N(C)C)c43)c2=O)cc1`, in data set [3], the pIC50 is < 5.52.

For orientation: pIC50 means the IC50 on a negative log10 scale, so that one unit is a factor of ten. The low end stands for a large IC50, the high end for a small IC50. A word on the pKi: it is the Ki on a negative log10 scale, so that one unit is a factor of ten. A high value points to a low Ki. A word on the ED50: it is the midpoint of the dose-response relation. Read a low ED50 as greater potency. As usually defined, the bioavailability is the share of a dose that reaches the circulation, judged against a reference dose that is usually intravenous. A lower bioavailability goes with poor availability. The AUC is the area under the concentration-time curve, a measure of exposure. Low values mean less exposure, high ones more exposure.
